Test results: ChEMBL document CHEMBL3603743, “Design, synthesis and biological evaluation of saccharin-based N-hydroxybenzamides as histone deacetylases (HDACs) inhibitors” (Bioorg Med Chem, 2015)

Experiments:
[1] = target: Histone deacetylase (HDAC1 and HDAC2) (Homo sapiens, UniProt Q13547+Q92769); experiment: Inhibition of HDAC1/2 in human HeLa cells nuclear extracts using acetylated histone peptide as substrate after 30 mins by Color de Lys assay; type: cell-based
MDA-MB-231 [2] = experiment: Antiproliferative activity against human MDA-MB-231 cells after 48 hrs by MTT assay; type: functional, cell-based; details: MDA-MB-231, 48 h
PC-3 = experiment: Antiproliferative activity against human PC3 cells after 48 hrs by MTT assay; type: functional, cell-based; details: PC-3, 48 h
MDA-MB-231 [3] = experiment: Induction of apoptosis in human MDA-MB-231 cells assessed as late apoptotic cells at 1 uM after 24 hrs using Annexin V-FITC and propidium iodide staining by flow cytometry (reference value: 4.04%); type: functional
In short: (§1)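 MDA-MB-231 cells (1.2 × 10⁵) exposed to compound for 24 h, then harvested and washed in PBS. Cells resuspended in Annexin V-FITC binding buffer, stained with Annexin V-FITC plus propidium iodide for 10 min at room temperature, held on ice and analysed by flow cytometry.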

MDA-MB-231 [4] = experiment: Induction of apoptosis in human MDA-MB-231 cells assessed as early apoptotic cells at 1 uM after 24 hrs using Annexin V-FITC and propidium iodide staining by flow cytometry (reference value: 2.60%); type: functional; in short: as §1
MDA-MB-231 [5] = experiment: Induction of apoptosis in human MDA-MB-231 cells assessed as late apoptotic cells at 4 uM after 24 hrs using Annexin V-FITC and propidium iodide staining by flow cytometry (reference value: 4.04%); type: functional; in short: as §1
MDA-MB-231 [6] = experiment: Induction of apoptosis in human MDA-MB-231 cells assessed as early apoptotic cells at 4 uM after 24 hrs using Annexin V-FITC and propidium iodide staining by flow cytometry (reference value: 2.60%); type: functional; in short: as §1
MDA-MB-231 [7] = experiment: Induction of apoptosis in human MDA-MB-231 cells assessed as total apoptotic cells at 1 uM after 24 hrs using Annexin V-FITC and propidium iodide staining by flow cytometry; type: functional; in short: as §1
[8] = Antiproliferative activity against human KG1 cells after 48 hrs by MTT assay; type: functional, cell-based; details: KG-1, 48 h

SMILES: O=C(NO)c1ccc(CN2C(=O)c3ccc(I)cc3S2(=O)=O)cc1
- IC50 [1]: 1.335 µM

SMILES: O=C(NO)c1ccc(CN2C(=O)c3ccc(NC(=O)c4ccccc4)cc3S2(=O)=O)cc1
- IC50 [1]: 0.38 µM

SMILES: O=C(CCCN1C(=O)c2ccccc2S1(=O)=O)Nc1ccc(C(=O)NO)cc1
- IC50 [1]: 0.233 µM
- IC50 (MDA-MB-231 [2]): 8.71 µM
- IC50 (PC-3): > 25 µM
- Activity (MDA-MB-231 [3]): 4.06%
- Activity (MDA-MB-231 [4]): 3.44%
- Activity (MDA-MB-231 [5]): 5.35%
- Activity (MDA-MB-231 [6]): 4.7%
- Activity (MDA-MB-231 [7]): 7.5%

SMILES: O=C(CCCN1C(=O)c2ccc([N+](=O)[O-])cc2S1(=O)=O)Nc1ccc(C(=O)NO)cc1
- IC50 [1]: 1.66 µM

SMILES: O=C(Cc1ccccc1)Nc1ccc2c(c1)S(=O)(=O)N(Cc1ccc(C(=O)NO)cc1)C2=O
- IC50 [1]: 0.53 µM

SMILES: O=C(NO)c1ccc(CN2C(=O)c3ccc(-c4ccccc4)cc3S2(=O)=O)cc1
- IC50 [1]: 0.386 µM

SMILES: O=C(CCCCN1C(=O)c2ccccc2S1(=O)=O)NCc1ccc(C(=O)NO)cc1
- IC50 [1]: 3.4 µM

SMILES: O=C(CCCCCN1C(=O)c2ccccc2S1(=O)=O)NCc1ccc(C(=O)NO)cc1
- IC50 [1]: 2.65 µM

SMILES: O=C(CCN1C(=O)c2ccccc2S1(=O)=O)Nc1cccc(C(=O)NO)c1
- IC50 [1]: > 5 µM

SMILES: O=C(CCCN1C(=O)c2ccc(-c3ccccc3)cc2S1(=O)=O)Nc1ccc(C(=O)NO)cc1
- IC50 [1]: 1.51 µM
- IC50 (MDA-MB-231 [2]): 9.9 µM
- IC50 [8]: 11.6 µM
- IC50 (PC-3): > 25 µM

SMILES: O=C(CCN1C(=O)c2ccc([N+](=O)[O-])cc2S1(=O)=O)Nc1ccc(C(=O)NO)cc1
- IC50 [1]: 2.02 µM

SMILES: O=C(NO)c1ccc(CN2C(=O)c3ccc(NC(=O)c4ccc(C(F)(F)F)cc4)cc3S2(=O)=O)cc1
- IC50 [1]: 1.413 µM

SMILES: O=C(CCCCN1C(=O)c2ccc(-c3ccccc3)cc2S1(=O)=O)Nc1ccc(C(=O)NO)cc1
- IC50 [1]: > 5 µM

SMILES: O=C(NO)c1ccc(CN2C(=O)c3ccccc3S2(=O)=O)cc1
- IC50 [1]: 1.398 µM

SMILES: O=C(CCCN1C(=O)c2ccc(I)cc2S1(=O)=O)Nc1ccc(C(=O)NO)cc1
- IC50 [1]: 0.419 µM

SMILES: O=C(CCN1C(=O)c2ccc(I)cc2S1(=O)=O)Nc1ccc(C(=O)NO)cc1
- IC50 [1]: 0.523 µM

SMILES: O=C(CCCCCN1C(=O)c2ccc([N+](=O)[O-])cc2S1(=O)=O)Nc1cccc(C(=O)NO)c1
- IC50 [1]: > 5 µM

SMILES: O=C(NO)c1ccc(CN2C(=O)c3ccc(NC(=O)c4ccc(-c5ccccc5)cc4)cc3S2(=O)=O)cc1
- IC50 [1]: > 5 µM

SMILES: O=C(NO)c1ccc(CN2C(=O)c3ccc([N+](=O)[O-])cc3S2(=O)=O)cc1
- IC50 [1]: > 5 µM

SMILES: O=C(CCN1C(=O)c2ccc(-c3ccccc3)cc2S1(=O)=O)Nc1ccc(C(=O)NO)cc1
- IC50 [1]: 1.7 µM
- IC50 (MDA-MB-231 [2]): 3.45 µM
- IC50 [8]: 5.23 µM
- IC50 (PC-3): 8.79 µM
- Activity (MDA-MB-231 [3]): 7.49%
- Activity (MDA-MB-231 [4]): 9.27%
- Activity (MDA-MB-231 [5]): 9.86%
- Activity (MDA-MB-231 [6]): 13.48%
- Activity (MDA-MB-231 [7]): 16.76%

SMILES: Cc1ccc(/C=C/C(=O)Nc2ccc3c(c2)S(=O)(=O)N(Cc2ccc(C(=O)NO)cc2)C3=O)cc1
- IC50 [1]: 1.297 µM

SMILES: O=C(CCCCCCC(=O)Nc1ccccc1)NO [VORINOSTAT]
- Activity (MDA-MB-231 [3]): 3.32%
- Activity (MDA-MB-231 [4]): 8%
- Activity (MDA-MB-231 [5]): 7.66%
- Activity (MDA-MB-231 [6]): 7.1%
- Activity (MDA-MB-231 [7]): 11.32%

SMILES: O=C(CCN1C(=O)c2ccccc2S1(=O)=O)Nc1ccc(C(=O)NO)cc1
- IC50 [1]: 0.3 µM

SMILES: O=C(CCCCCN1C(=O)c2ccccc2S1(=O)=O)Nc1cccc(C(=O)NO)c1
- IC50 [1]: > 5 µM

SMILES: O=C(NO)c1ccc(CN2C(=O)c3ccc(NC(=O)c4ccc(F)cc4)cc3S2(=O)=O)cc1
- IC50 [1]: 0.646 µM

SMILES: O=C(CCCCN1C(=O)c2ccccc2S1(=O)=O)Nc1cccc(C(=O)NO)c1
- IC50 [1]: > 5 µM

SMILES: COc1cc(C(=O)Nc2ccc3c(c2)S(=O)(=O)N(Cc2ccc(C(=O)NO)cc2)C3=O)cc(OC)c1OC
- IC50 [1]: 1.71 µM

SMILES: O=C(CCCN1C(=O)c2ccccc2S1(=O)=O)Nc1cccc(C(=O)NO)c1
- IC50 [1]: > 5 µM

SMILES: O=C(CCN1C(=O)c2ccccc2S1(=O)=O)NCc1ccc(C(=O)NO)cc1
- IC50 [1]: 2.79 µM

SMILES: O=C(CCCCN1C(=O)c2ccc(I)cc2S1(=O)=O)Nc1ccc(C(=O)NO)cc1
- IC50 [1]: 0.305 µM
